# Measured values from article PMC2652879 (Clinical cancer research : an official journal of the …, 2008).
# Legend:
# [1] = AG014447 concentration in tumour biopsy homogenates; type: in vivo, human; conditions: samples taken 5 hours (24 hr in 3 patients) after administration
# [2] = Plasma pharmacokinetics of AG014447; type: in vivo, human; conditions: for effect of TMZ on pharmacokinetics (interaction): after a single dose or multiple doses
# PARP [3] = target: T1, PARP (Homo sapiens, UniProt P09874); assay: PARP activity immunoassay in paired tumour biopsies of melanoma patients; type: in vivo
# T1 sequence (P09874 whole entry): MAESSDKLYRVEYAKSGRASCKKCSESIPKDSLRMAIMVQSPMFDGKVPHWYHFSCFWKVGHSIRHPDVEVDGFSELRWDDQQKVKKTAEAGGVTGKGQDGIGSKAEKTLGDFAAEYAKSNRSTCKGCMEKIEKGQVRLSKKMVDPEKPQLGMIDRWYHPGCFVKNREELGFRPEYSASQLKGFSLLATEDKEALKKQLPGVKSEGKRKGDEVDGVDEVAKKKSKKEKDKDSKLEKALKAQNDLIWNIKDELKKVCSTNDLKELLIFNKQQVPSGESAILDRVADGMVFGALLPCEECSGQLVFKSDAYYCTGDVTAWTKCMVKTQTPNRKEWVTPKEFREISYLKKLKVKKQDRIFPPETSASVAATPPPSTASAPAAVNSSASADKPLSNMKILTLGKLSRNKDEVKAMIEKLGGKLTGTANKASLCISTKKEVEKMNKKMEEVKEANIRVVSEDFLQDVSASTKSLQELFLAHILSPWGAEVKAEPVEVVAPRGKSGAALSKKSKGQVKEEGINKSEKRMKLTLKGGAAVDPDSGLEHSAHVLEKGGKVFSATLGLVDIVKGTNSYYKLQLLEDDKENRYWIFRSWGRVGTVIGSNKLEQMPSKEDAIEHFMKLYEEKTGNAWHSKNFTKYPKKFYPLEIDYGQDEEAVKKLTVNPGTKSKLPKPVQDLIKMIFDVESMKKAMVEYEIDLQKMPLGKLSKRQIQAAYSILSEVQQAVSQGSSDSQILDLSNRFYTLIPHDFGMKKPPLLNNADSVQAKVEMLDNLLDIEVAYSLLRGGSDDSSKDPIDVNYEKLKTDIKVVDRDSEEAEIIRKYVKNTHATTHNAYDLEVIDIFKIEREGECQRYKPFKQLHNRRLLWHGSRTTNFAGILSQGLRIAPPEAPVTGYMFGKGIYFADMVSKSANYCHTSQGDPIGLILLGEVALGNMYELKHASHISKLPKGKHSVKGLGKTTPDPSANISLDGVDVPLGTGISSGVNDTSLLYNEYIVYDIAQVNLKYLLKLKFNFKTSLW
# In short: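 Chemonaive melanoma patients (part 2) received PARP inhibitor at PID with temozolomide escalated to at most 200 mg/m2; one extra level used 18 mg/m2 inhibitor plus 200 mg/m2 temozolomide. Paired biopsies were taken at baseline and after the first inhibitor dose (4, 5 or 24 h stated). PAR formation was quantified immunologically ex vivo. Activity was expressed as percentage of the same patient's pre-treatment biopsy.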
# metastatic melanoma = conditions: phase II, AG014699 with TMZ, preliminary results; cited from earlier work
# [4] = Toxicity / dose limiting toxicity in phase I trial; type: in vivo, human; conditions: for dose recommended for future studies: combination, x5 every 28 days
# advanced solid tumors = assay: Tumour response by RECIST in phase I patients; type: in vivo, human; conditions: AG014699 + TMZ
# In short: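 Patients with advanced solid tumours received a daily 30 min IV infusion of test compound followed by oral temozolomide for 5 consecutive days, repeated every 28 days. Response was assessed by RECIST every 2 cycles, and patients completing 2 cycles were evaluable.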
# SW620 tumours = conditions: most efficacious dose of AG014699 combined with TMZ; animals bearing SW620 tumours; cited from earlier work
# PARP [5] = conditions: most efficacious dose of AG014699 combined with TMZ; cited from earlier work
# [6] = test system: DNA strand breaks in PBLs; assay: Alkaline Comet assay for DNA strand breaks in PBLs of patients; type: in vivo, human
# In short: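 Alkaline Comet assay (modified Olive method) on peripheral blood mononuclear cells, with slides stained with SYBR gold. Blood was sampled in cycle 1 before, 4 h and 24 h after temozolomide, following a daily 30 min IV infusion of test compound. For each sample, 50 cells from two slides were scored for % tail DNA and Olive tail moment, and means were taken. Readings were averaged by dose cohort (up to 6 patients).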
# PARP [7] = target: T1, PARP; assay: PARP activity immunoassay ex vivo in peripheral blood lymphocytes
# In short: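 Patients with solid tumours (part 1) got one IV dose of PARP inhibitor on day -7, then temozolomide 100 mg/m2/day x5 q28 days with the inhibitor, over 5 escalating dose levels. PBLs were sampled at baseline, end of infusion, 4-6 h and 24 h on days -7, 1 and 4 of cycle 1, plus day 8 at PID. PAR formation was quantified immunologically ex vivo. PID: maximal (≥50%) activity reduction at 24 h, with no gain over the preceding dose.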
# [8] = cited from earlier work
smiles,measurement,setting,value
CNCc1ccc(-c2[nH]c3cc(F)cc4c3c2CCNC4=O)cc1 [AG014447],"concentration in tumour biopsy homogenates, range",[1],5-110 ng/g tumour protein
same,effect of TMZ on pharmacokinetics (interaction),[2]; listed as AG-014447,no evidence that TMZ has an effect
same,mean terminal half-life (CV%),[2]; mean for the treated population,9.5 (50.4) hours
CNCc1ccc(-c2[nH]c3cc(F)cc4c3c2CCNC4=O)cc1 [AG014699],Mean tumor PARP inhibition,PARP [3]; at 5 hours,92%
same,"tumor PARP inhibition, range",PARP [3]; at 5 hours,46 - 97%
same,PARP inhibition in paired tumour biopsies,"PARP [3]; part 2, all biopsies, 12 and 18 mg/m^2",> 50%
same,partial response rate,metastatic melanoma,17%
same,patients having stable disease for 6 months or more,metastatic melanoma,17%
same,dose limiting toxicity observed,[4]; AG014699 18 mg/m^2/day given with TMZ 200 mg/m^2/day,Myelosuppression
same,DLTs and other grade 3/4 toxicity,"[4]; Part 1 cohort 1, AG014699 1 mg/m^2 + TMZ 100 mg/m^2, 3 patients, 30 cycles",None
same,DLTs and other grade 3/4 toxicity,"[4]; Part 1 cohort 2, AG014699 2 mg/m^2 + TMZ 100 mg/m^2, 4 patients, 11 cycles",None
same,DLTs and other grade 3/4 toxicity,"[4]; Part 1 cohort 3, AG014699 4 mg/m^2 + TMZ 100 mg/m^2, 4 patients, 20 cycles",None
same,DLTs and other grade 3/4 toxicity,"[4]; Part 1 cohort 4, AG014699 8 mg/m^2 + TMZ 100 mg/m^2, 4 patients, 5 cycles",None
same,DLTs and other grade 3/4 toxicity,"[4]; Part 1 cohort 5, AG014699 12 mg/m^2 + TMZ 100 mg/m^2, 3 patients, 11 cycles",None
same,DLTs and other grade 3/4 toxicity,"[4]; Part 2 cohort 6, AG014699 12 mg/m^2 + TMZ 135 mg/m^2, 3 patients, 6 cycles",None
same,DLTs and other grade 3/4 toxicity,"[4]; Part 2 cohort 7, AG014699 12 mg/m^2 + TMZ 170 mg/m^2, 3 patients, 10 cycles",None
same,DLTs and other grade 3/4 toxicity,"[4]; Part 2 cohort 8, AG014699 12 mg/m^2 + TMZ 200 mg/m^2, 3 patients, 16 cycles",None
same,Recommended dose,[4]; combination with temozolomide,12 mg/m^2
same,dose recommended for future studies,[4],12 mg/m^2/day
same,DLT,"[4]; part 2, PARP inhibitory dose of AG014699 with 200 mg/m^2 temozolomide",without DLT
same,tolerability of the combination with temozolomide,"[4]; patients, no toxic deaths",well tolerated
same,toxicity attributable to AG014699 alone,"[4]; patients, single agent",No toxicity of any kind
same,tumour response in patients with metastatic melanoma,advanced solid tumors; no prior chemotherapy for melanoma,one documented complete and one partial response
same,tumour response in a patient with a desmoid tumour,advanced solid tumors; previously treated with surgery and imatinib,a further partial response
same,antitumour efficacy,SW620 tumours,cures were seen
same,pharmacokinetic linearity,"[2]; 1-18 mg/m^2, 30 minute IV infusion",linear
same,exposure (AUC0-24hr) in predicted extensive vs poor CYP2D6 metabolism,"[2]; CYP2D6 genotype *4,*4 vs wild type/heterozygous",similar
same,effect of TMZ on pharmacokinetics (interaction),[2],no interaction
same,t^1/2 mean,"[2]; cohort 2, 699 dose 2 mg/m^2 (n=3), TMZ dose 100, day 1",3.8 h
same,t^1/2 mean,"[2]; cohort 2, 699 dose 2 mg/m^2 (n=3), TMZ dose 100, day 4",8.0 h
same,t^1/2 mean,"[2]; cohort 2, 699 dose 2 mg/m^2 (n=3), TMZ dose 100, day -7",6.9 h
same,t^1/2 mean,"[2]; cohort 3, 699 dose 4 mg/m^2 (n=3), TMZ dose 100, day 1",10.6 h
same,t^1/2 mean,"[2]; cohort 3, 699 dose 4 mg/m^2 (n=3), TMZ dose 100, day 4",10.9 h
same,t^1/2 mean,"[2]; cohort 3, 699 dose 4 mg/m^2 (n=3), TMZ dose 100, day -7",23.2 h
same,t^1/2 mean,"[2]; cohort 4, 699 dose 8 mg/m^2 (n=4), TMZ dose 100, day 1",13.9 h
same,t^1/2 mean,"[2]; cohort 4, 699 dose 8 mg/m^2 (n=4), TMZ dose 100, day 4",18.3 h
same,t^1/2 mean,"[2]; cohort 4, 699 dose 8 mg/m^2 (n=4), TMZ dose 100, day -7",19.9 h
same,t^1/2 mean,"[2]; cohort 5-8, 699 dose 12 mg/m^2 (n=12), TMZ dose 100-200, day 1",15.0 h
same,t^1/2 mean,"[2]; cohort 5-8, 699 dose 12 mg/m^2 (n=12), TMZ dose 100-200, day 4",16.8 h
same,t^1/2 mean,"[2]; cohort 5-8, 699 dose 12 mg/m^2 (n=12), TMZ dose 100-200, day -7",11.5 h
same,t^1/2 mean,"[2]; cohort 9, 699 dose 18 mg/m^2 (n=6), TMZ dose 200, day 1",16.0 h
same,t^1/2 mean,"[2]; cohort 9, 699 dose 18 mg/m^2 (n=6), TMZ dose 200, day 4",15.2 h
same,t^1/2 mean,"[2]; cohort 9, 699 dose 18 mg/m^2 (n=6), TMZ dose 200, day -7",13.1 h
same,inter-subject variability of normalized AUC0-24h,[2]; normalized for actual dose and for mg/m^2 dose (both cases),54%
same,xenograft PARP inhibition,PARP [5],50%
same,mean increase in Comet tail size at 24 h vs 4 h,"[6]; Day 1, PARP inhibitory doses (12-18 mg/m^2) with TMZ, p=0.03",3%
same,mean decrease in Comet tail size at 24 h vs 4 h,"[6]; Day 1, lower doses (1-8 mg/m^2) with TMZ",8%
same,DNA single strand breaks (SSB),[6]; all patients treated at PID,increases in DNA SSB
same,DNA damage in PBLs (Comet analysis),[6]; patients treated with AG014699 and TMZ,evidence of DNA damage in all patients
same,"PBL PARP enzyme activity recovered, of baseline","PARP [7]; 12 mg/m^2/day, cycle 1 day 8, 72 hours after the last dose",~50%
same,PARP inhibition in PBLs,"PARP [7]; all AG014699 dose levels, at the end of infusion",> 90%
same,inhibition of PBL PARP activity,PARP [7]; at PID 12 mg/m^2,74 -97%
same,PARP-inhibitory dose (PID),"PARP [7]; based on PBL (surrogate tissue) PARP inhibition, with TMZ 100 mg/m^2 daily x 5",12 mg/m^2
same,recovery of PBL PARP activity over 24 hours,PARP [7]; doses above 8 mg/m^2,no recovery was observed
same,recovery of PBL PARP activity over 24 hours,PARP [7]; lower dose levels,recovery of enzyme activity over 24 hours
same,PARP-inhibitory dose (PID),"PARP [7]; part 1, 5 dose levels, TMZ 100 mg/m^2/day",12 mg/m^2/day
"Cn1nnc2c(C(N)=O)ncn2c1=O [Temozolomide, reference compound]",tolerability,[8]; TMZ 200 mg/m^2/day,well tolerated
same,toxicity,[8]; TMZ 225 mg/m^2/day,significant myelosuppression
same,Recommended dose,[4]; combination with AG014699,200 mg/m2
same,dose recommended for future studies,[4],200 mg/m^2/day
